According to ChEMBL document CHEMBL1165883, “Synthesis, evaluation and computational studies on a series of acetophenone based 1-(aryloxypropyl)-4-(chloroaryl) piperazines as potential atypical antipsychotics” (2010):
The source made the active and inactive calls. No cut-off for these calls is given here.

These molecules were tested on Mus musculus (assay: Antipsychotic activity in ip dosed albino lyka mouse assessed as reversal of apomorphine-induced stereotype response administered 10 mins prior to apomorphine challenge after 10 to 30 mins).
Assay type: functional
How it was run: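 Mice of either sex (26–38 g) received vehicle, compound or clozapine (positive control), then apomorphine 2.5 mg kg^-1 after 10 min. Stereotypy was scored over 60 s in an inverted 500 ml beaker at 10, 15, 20, 25 and 30 min post-apomorphine: 1 = rearing, sniffing or grooming; 2 = licking or biting. Three dose levels, chosen by initial titration.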
`Clc1ccccc1CN1CCN(Cc2ccccc2Cl)CC1` gave an Activity of 0.86.
In the case of `CC(=O)c1ccccc1OCCCN1CCN(C(=O)c2ccccc2Cl)CC1`, the Activity is reported as “Active”.
For `Clc1ccc(CN2CCN(Cc3ccc(Cl)cc3)CC2)cc1`, the Activity was 1.02.
`CC(=O)c1ccccc1OCCCN1CCN(C(=O)c2ccc(Cl)cc2)CC1` was tested, and the Activity was “Active”.
For `CC(=O)c1ccc(OCCCN2CCN(C(=O)c3ccccc3Cl)CC2)cc1`, the Activity was “Active”.
With `CC(=O)c1ccc(OCCCN2CCN(C(=O)c3ccc(Cl)cc3)CC2)cc1` the Activity was “Active”.

These molecules were tested on Mus musculus (assay: Antipsychotic activity in ip dosed albino lyka mouse assessed as reversal of apomorphine-induced mesh climbing response administered 10 mins prior to apomorphine challenge after 10 to 30 mins).
Assay type: functional
How it was run: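 Mice of either sex (26–38 g), six per group, habituated singly in a wire-mesh cage (13 cm diameter, 14 cm high). Compound, saline (control) or clozapine (positive control) given ip; apomorphine 2.5 mg kg^-1 ip 10 min later. Climbing was scored over 60 s in the mesh cage at 10, 15, 20, 25 and 30 min: 1 = one–three paws on mesh, 2 = all four. Three titrated dose levels.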
For `CC(=O)c1ccc(OCCCN2CCN(Cc3ccc(Cl)cc3)CC2)cc1`, the ED50 was 50 mg/kg.
With `Clc1ccccc1CN1CCN(Cc2ccccc2Cl)CC1` the ED50 was 7.2 mg/kg.
With `CC(=O)c1ccccc1OCCCN1CCN(Cc2ccc(Cl)cc2)CC1` the ED50 was 10 mg/kg.
`CC(=O)c1ccccc1OCCCN1CCN(C(=O)c2ccccc2Cl)CC1` was tested, and the ED50 was “inactive”.
Work on `Clc1ccc(CN2CCN(Cc3ccc(Cl)cc3)CC2)cc1` yielded an ED50 of 10.5 mg/kg.
In the case of `CC(=O)c1ccccc1OCCCN1CCN(C(=O)c2ccc(Cl)cc2)CC1`, the ED50 is reported as “inactive”.
Work on `CC(=O)c1ccc(OCCCN2CCN(Cc3ccccc3Cl)CC2)cc1` yielded an ED50 of 23 mg/kg.
With `CC(=O)c1ccc(OCCCN2CCN(C(=O)c3ccccc3Cl)CC2)cc1` the ED50 was “inactive”.
`CC(=O)c1ccc(OCCCN2CCN(C(=O)c3ccc(Cl)cc3)CC2)cc1` was tested, and the ED50 was “inactive”.
Work on `CC(=O)c1ccccc1OCCCN1CCN(Cc2ccccc2Cl)CC1` yielded an ED50 of 10.5 mg/kg.
